Screening data from PubChem BioAssay.
Only some compounds are listed: those with a hit (about 9.2% of all), similar ones and a draw of the others.
Dynein transport: blocks dynein driven cargo transport along microtubules | 3617.4 mouse cells, GR-EGFP nuclear translocation imaging; test concentration mostly 20 µM; stimulated with dexamethasone, 1 µM; hits give low values | z-score, hits read low | 220,000 tested, 0.47% active | AID 1381;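 active means plate z-score of nuclear minus cytoplasmic receptor signal below a set negative limit, without overly bright fluorescence or cell loss, cut at about -3.5 in these data, passing the limit was not always enough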;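 further: z-score of nuclear minus cytoplasmic ring GR-EGFP intensity difference per well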
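Also added – dexamethasone, 1.0 µM final · Buffer or medium – tet-free, stripped-serum medium · Schedule – induction 48 h, compound 1 h, agonist 30 min · Detection – formaldehyde fixation, Hoechst nuclear stain, 10x automated fluorescence imaging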
HCT116 PTEN-null: suppresses growth of cells with PTEN deletion; HCT116 PTEN-null viability, CellTiter-Glo, 60 h; hits give low values; viability, % at 10 µM; 140,000 tested, 1.2% active; AID 827;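 active means viability at or below a set limit, 4 SD under the median of all tested compounds, cut at about 3.7% in these data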;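 further: PTEN knockout HCT116 line with beta catenin targeted HCT116 as companion control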
Lmaj promast: reduces viability of Leishmania major promastigotes | resazurin fluorescence viability | AID 1063 | 200,000 tested, 9% active | inhibition, % at 10 µM; in the data active means inhibition above about 50%;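 further: promastigotes grown with compound for 44 hours at 28 °C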
bCat KO growth: beta-catenin-lacking colon tumor cell growth suppression; HCT116 beta-catenin knockout viability, CellTiter-Glo, 60 h; hits give low values; viability, % at 10 µM; 140,000 tested, 1.5% active;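 active means viability at or under a set limit, the compound median less 4 SD, cut at about 6% in these data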
Autophagy mod: modulators of autophagy; 190,000 tested, 0.98% active; AID 463193; MEF GFP-LC3 puncta imaging; test concentration mostly 10 µM; calls only at 10 µM (by protocol);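 active means percentage of spot-positive cells more than 3 SD above its plate mean, without a fluorescence outlier flag or 80% toxicity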
Each line names hits and unclear results; the compound was inactive in the other large screens.

CCCOc1ccc(-c2csc(NC(=O)CN3C(=O)CCC3=O)n2)cc1	none
O=C1c2cccc3c([N+](=O)[O-])ccc(c23)C(=O)N1c1ccc(Cl)cn1	HCT116 PTEN-null 1.6, Lmaj promast 100, bCat KO growth 1.8
Cc1ccc(C(c2nnnn2Cc2cccs2)N2CCN(C(=O)c3ccco3)CC2)cc1 (stereo not given)	Lmaj promast 58
CN(C)S(=O)(=O)c1cccc(C(=O)N2CCN(Cc3ccccc3)CC2)c1	none
COc1ccc([N+](=O)[O-])cc1COc1cc(C)cc2oc(=O)cc(-c3ccccc3)c12	Lmaj promast 99
Cc1ccc(/C=N/N2CCN(c3ccncc3S(=O)(=O)N3CCCCC3)CC2)cc1	Lmaj promast 67
CNC(=O)CSc1nnc(-c2ccncc2)n1Cc1ccccc1	none
CC1CCCN(CCC(=O)Nc2ccccc2)C1 (stereo not given)	none (no result: HCT116 PTEN-null, bCat KO growth)
COC(=O)c1ccc(NC(=S)NC2CCCCC2)cc1	Lmaj promast 87.0
CC(=O)c1cccc(NC(=O)N2CCCC(C(=O)c3cc(F)ccc3F)C2)c1 (stereo not given)	none (no result: HCT116 PTEN-null, bCat KO growth)
N#CC(C#N)=C1NC2(CCCC2)Cc2ccccc21	Lmaj promast 85
COc1ccc(C(=O)Nc2sc3c(c2C#N)CCN(C(C)=O)C3)cc1	none (no result: HCT116 PTEN-null, bCat KO growth)
COc1ccc(Cl)cc1C(=O)NNC(=O)CCNC(C)=O	none (no result: HCT116 PTEN-null, bCat KO growth)
O=S(CC1CC1(Cl)Cl)CC1CC1(Cl)Cl (stereo not given)	Autophagy mod active
O=C(COc1ccccc1C(=O)NCC1CCCO1)Nc1ccc(Br)cc1 (stereo not given)	none (no result: HCT116 PTEN-null, bCat KO growth)
COc1ccc(-n2c(-c3ccc(Cl)cc3)c[n+]3c2CCc2ccccc2-3)cc1	Lmaj promast 100.2 (no result: HCT116 PTEN-null, bCat KO growth)
COc1ccc(CCN2C(=O)c3cccc4c(C(=O)N5CCCCC5)ccc(c34)C2=O)cc1OC	Autophagy mod active
CN=C1SC(CC(=O)Nc2cccc(Cl)c2Cl)C(=O)N1C (stereo not given)	none
c1cncc(-c2nc(N3CCOCC3)c3ccccc3n2)c1	none
CC(O)CNCc1cccc2ccccc12 (stereo not given)	none
COC(=O)CCN(c1ccccc1)S(=O)(=O)c1ccc(OC)cc1	none
CCOC(=O)c1sc(NC(=O)c2ccc(Br)o2)cc1C	none
COc1cccc(C2CC(c3ccccc3)=NN2S(=O)(=O)c2ccc(C)cc2)c1OC (stereo not given)	Lmaj promast 61.1 (no result: HCT116 PTEN-null, bCat KO growth)
CCCCOP(=O)(OCCCC)C1(NS(=O)(=O)c2ccccc2)C=CC(=O)c2ccccc21 (stereo not given)	Lmaj promast 99.6
CC(C)c1ccc(NC(=O)COc2nnc(-c3cccs3)c(-c3cccs3)n2)cc1	Lmaj promast 83
COCCn1c(-c2cccc([N+](=O)[O-])c2)nc2c1c(=O)[nH]c(=O)n2Cc1ccccc1	Lmaj promast 84
C/C(=N\OCC(=O)Nc1c(C)cc(C)cc1C)c1ccc2c(c1)OCCO2	none
Cc1snc(S(=O)(=O)Cc2ccccc2Cl)c1C#N	none
COc1cc(CC(=O)OCC(=O)NCC(C)C)cc(OC)c1OC	none (no result: HCT116 PTEN-null, bCat KO growth)
CC(=O)Nc1ccc(NC(=O)COC(=O)c2cnccn2)cc1	none (no result: HCT116 PTEN-null, bCat KO growth)
O=C1OC(Cc2ccccn2)C(=O)C1=C1SCCS1 (stereo not given)	none
CCCCn1c(SCC(=O)Nc2cc(C(F)(F)F)ccc2Cl)nnc1C(CC)N(C)C (stereo not given)	Lmaj promast 82, Autophagy mod active
COc1ccc(C2C(C#N)=C(N)N(c3sc4c(c3C#N)CCCC4)C3=C2C(=O)CC(C)(C)C3)cc1 (stereo not given)	Lmaj promast 83
O=C(COC(=O)c1cc(-c2cccs2)nc2ccccc12)NC1CCS(=O)(=O)C1 (stereo not given)	none (no result: HCT116 PTEN-null, bCat KO growth)
Cn1nnnc1SCC(=O)C(C)(C)C	none (no result: HCT116 PTEN-null, bCat KO growth)
Cc1ccc(-c2nnc(CCC(=O)NCC3C4CC5CC(C4)CC3C5)o2)s1 (stereo not given)	none (no result: HCT116 PTEN-null, bCat KO growth)
CCN1/C(=C\c2ccc3cc(C)ccc3[n+]2CC)Sc2cc(C)c(C)cc21	Lmaj promast 100, Autophagy mod active (no result: HCT116 PTEN-null, bCat KO growth)
COc1cc(/C=N/NC(=O)c2sc3nc(C)cc(C)c3c2N)ccc1O	none (no result: HCT116 PTEN-null, Lmaj promast, bCat KO growth, Autophagy mod)
OCCNCc1cc(Br)ccc1OCc1ccc(Cl)cc1Cl	Lmaj promast 100.6, bCat KO growth 4.7 (no result: Dynein transport)
c1ccc(Oc2cccc(CN3CCCCC3)c2)cc1	Lmaj promast 99.9
Cc1ccc(Nc2nc(N)nc(CN3CCC(C)CC3)n2)c(C)c1	Lmaj promast 62
Nc1cc(-c2cccc([N+](=O)[O-])c2)[nH]n1	none
C=CCc1ccc(OCCCCNC2CCCC2)c(OC)c1	Lmaj promast 89 (no result: HCT116 PTEN-null, bCat KO growth)
Cc1[nH]c2ccccc2c1/C=N/NC(N)=S	none (no result: HCT116 PTEN-null, Lmaj promast, bCat KO growth, Autophagy mod)
COc1ccc(-c2oc3ncnc(NCCN4CCOCC4)c3c2-c2ccc(OC)cc2)cc1	Autophagy mod active
CCCN1C(=O)/C(=C\C=C2\N(CC)c3ccccc3C2(C)C)SC1=S	Autophagy mod active (no result: HCT116 PTEN-null, bCat KO growth)
